As a reminder, the Ki is the equilibrium dissociation constant of an inhibitor or competing ligand from its target. One may read the IC50 as the concentration that gives 50% inhibition. The EC50 is the midpoint of the concentration-response curve.

Each structure is given as a SMILES string.

Data set [1] has as its target T1, Estrogen receptor (Homo sapiens) (UniProt P03372).
T1 sequence (whole entry): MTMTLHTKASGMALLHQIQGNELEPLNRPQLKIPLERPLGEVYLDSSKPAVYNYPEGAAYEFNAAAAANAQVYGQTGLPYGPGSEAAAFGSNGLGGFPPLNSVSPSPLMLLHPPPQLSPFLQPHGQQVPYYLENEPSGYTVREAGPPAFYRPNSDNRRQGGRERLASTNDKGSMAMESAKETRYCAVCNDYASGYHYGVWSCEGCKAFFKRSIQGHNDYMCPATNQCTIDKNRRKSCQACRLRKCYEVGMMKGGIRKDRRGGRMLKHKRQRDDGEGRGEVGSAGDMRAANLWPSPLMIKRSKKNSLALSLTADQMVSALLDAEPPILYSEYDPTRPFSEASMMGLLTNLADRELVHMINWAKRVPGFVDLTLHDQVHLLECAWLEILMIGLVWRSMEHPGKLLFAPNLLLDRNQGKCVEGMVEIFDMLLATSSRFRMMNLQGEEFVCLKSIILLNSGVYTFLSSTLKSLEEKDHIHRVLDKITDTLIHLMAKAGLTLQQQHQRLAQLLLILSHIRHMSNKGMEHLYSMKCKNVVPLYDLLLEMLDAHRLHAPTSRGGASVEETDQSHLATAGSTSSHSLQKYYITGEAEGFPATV
Description: Antiestrogenic effect at estrogen receptor in human MCF7 cells assessed as inhibition of E2-induced progesterone receptor mRNA expression at 1000 nM after 24 hrs by real time quantitative PCR. Format: cell-based. Set-up: scale not given: the % may be the effect or the level left. In a few lines: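 MCF-7 cells (10⁵/well) grown in MEM + 10% FBS at 37 °C, 5% CO₂, then preconditioned 72 h in charcoal-stripped FBS. Treated 24 h with 1 μM compound or vehicle (0.1% methanol) plus 10 nM E2 in MEM/10% charcoal-stripped FBS. PGR mRNA extracted after genomic DNA removal and quantified by qPCR (40 cycles, Ct). Reported as % of E2-alone expression (100%); 1 μM endoxifen as positive control.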

The target of another data set is Cytochrome P450 2D6 (Homo sapiens, UniProt P10635). The experiment in a line: Inhibition of human recombinant CYP2D6 after 30 mins by fluorescence assay. Format: ADME.
The target of a further data set is Cytochrome P450 3A4 (Homo sapiens, UniProt P08684). Description: Inhibition of human recombinant CYP3A4 assessed as metabolism of 7-benzyloxy-4-trifluoromethylcoumarin to HFC after 30 mins by fluorescence assay. Format: ADME.
The target in the next data set is T2, Cytochrome P450 1A2 (Homo sapiens, UniProt P05177).
T2 sequence (P05177 whole entry): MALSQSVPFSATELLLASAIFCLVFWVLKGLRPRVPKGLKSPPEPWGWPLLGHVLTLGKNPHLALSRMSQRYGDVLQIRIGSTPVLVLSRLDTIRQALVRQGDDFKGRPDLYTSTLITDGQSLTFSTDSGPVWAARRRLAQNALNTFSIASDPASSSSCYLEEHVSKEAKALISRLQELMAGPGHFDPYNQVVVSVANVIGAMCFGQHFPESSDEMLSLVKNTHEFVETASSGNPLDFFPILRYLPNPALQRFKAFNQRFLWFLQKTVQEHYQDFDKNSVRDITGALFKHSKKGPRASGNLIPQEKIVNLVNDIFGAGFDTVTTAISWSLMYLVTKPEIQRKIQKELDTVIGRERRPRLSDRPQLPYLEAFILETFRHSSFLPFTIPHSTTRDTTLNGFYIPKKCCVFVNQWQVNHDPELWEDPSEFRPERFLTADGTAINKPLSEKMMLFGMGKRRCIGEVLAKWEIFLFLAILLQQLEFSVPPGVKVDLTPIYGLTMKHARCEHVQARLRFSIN
The experiment in a line: Inhibition of human recombinant CYP1A2 assessed as metabolism of 3-cyano-7-ethoxycoumarin after 30 mins by fluorescence assay. The class given is ADME.

In another data set the target is T3, Cytochrome P450 2A6 (Homo sapiens, UniProt P11509).
T3 sequence (P11509 whole entry): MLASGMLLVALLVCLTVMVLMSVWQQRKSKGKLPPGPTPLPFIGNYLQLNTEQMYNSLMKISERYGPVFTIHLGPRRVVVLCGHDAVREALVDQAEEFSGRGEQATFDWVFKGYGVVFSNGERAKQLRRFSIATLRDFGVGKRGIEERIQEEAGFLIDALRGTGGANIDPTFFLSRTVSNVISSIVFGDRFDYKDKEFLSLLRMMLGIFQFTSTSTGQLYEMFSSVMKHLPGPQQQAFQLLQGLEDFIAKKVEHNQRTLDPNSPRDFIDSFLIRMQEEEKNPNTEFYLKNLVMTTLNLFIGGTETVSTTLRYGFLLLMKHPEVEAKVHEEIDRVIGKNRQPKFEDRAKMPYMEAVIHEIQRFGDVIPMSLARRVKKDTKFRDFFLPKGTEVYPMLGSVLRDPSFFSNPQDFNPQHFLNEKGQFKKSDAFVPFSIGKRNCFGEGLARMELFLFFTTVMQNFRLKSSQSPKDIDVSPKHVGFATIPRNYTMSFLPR
Description: Inhibition of human recombinant CYP2A6 assessed as metabolism of coumarin to 7-hydroxycoumarin after 30 mins by fluorescence assay. The class given is ADME.

For a further data set, the target named is Cytochrome P450 3A5 (Homo sapiens, UniProt P20815). The experiment in a line: Inhibition of human recombinant CYP3A5 assessed as metabolism of 7-benzyloxy-4-trifluoromethylcoumarin to HFC after 30 mins by fluorescence assay. Format: ADME.
Data set [2] has as its target T4, Estrogen receptor beta (Homo sapiens, UniProt Q92731). Description: Displacement of fluorescein-labeled ES2 from human recombinant ERbeta receptor at 100000 nM after 2 hrs by fluorescence polarization assay. In a few lines: (§1)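 Same ES2 fluorescence polarization setup: 9 nM ES2 with 30 nM ER-α or 20 nM ER-β, in phosphate/BGG buffer, 2 h in the dark. Each compound tested at a single 100000 nM and reported as percent ER competition versus vehicle control. Compounds were E/Z isomer mixtures (mostly 1:1). Mean of at least three experiments.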
(In general: Polarisation of emitted light reports the rotation of a fluorescent probe.)

Another data set deals with T5, Aromatase (Homo sapiens, UniProt P11511).
T5 sequence (P11511 whole entry): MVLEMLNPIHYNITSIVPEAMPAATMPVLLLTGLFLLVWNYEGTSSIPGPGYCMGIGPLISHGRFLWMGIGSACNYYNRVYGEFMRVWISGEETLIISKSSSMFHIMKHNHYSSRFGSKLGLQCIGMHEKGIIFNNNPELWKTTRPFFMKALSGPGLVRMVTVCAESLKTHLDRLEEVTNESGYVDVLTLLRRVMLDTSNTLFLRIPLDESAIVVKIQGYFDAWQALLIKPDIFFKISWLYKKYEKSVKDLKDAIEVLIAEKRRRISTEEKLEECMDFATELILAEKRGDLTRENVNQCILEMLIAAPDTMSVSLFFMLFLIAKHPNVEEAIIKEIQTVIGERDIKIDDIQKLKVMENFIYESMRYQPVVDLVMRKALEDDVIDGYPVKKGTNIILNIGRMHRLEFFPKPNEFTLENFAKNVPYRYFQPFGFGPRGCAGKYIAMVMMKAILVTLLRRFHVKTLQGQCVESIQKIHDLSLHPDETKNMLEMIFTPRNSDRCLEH
The experiment in a line: Inhibition of human recombinant aromatase using 7-methoxy-trifluoromethylcoumarin as substrate assessed as formation of fluorescent metabolite after 30 mins by fluorescence assay. The conditions noted are these: for inhibition (INH): human, 0.5 h. In a few lines:
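Recombinant human CYP19 with MFC substrate, converted to fluorescent HFC, in 0.1 M potassium phosphate pH 7.4. NADPH-regenerating mix (NADP⁺, MgCl₂, glucose-6-phosphate, G6PDH); compound prewarmed 10 min at 37 °C, then 30 min reaction stopped with Tris base in acetonitrile. Activity as % of vehicle control; IC50 from one-site competition fit; Ki from Lineweaver–Burk data by nonlinear regression.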

Data set [3] deals with T1, Estrogen receptor (Homo sapiens). Description: Displacement of fluorescein-labeled ES2 from human recombinant ERalpha receptor at 100000 nM after 2 hrs by fluorescence polarization assay. In short, it runs like this:
as §1

The target of data set [4] is T4, Estrogen receptor beta. The experiment in a line: Displacement of fluorescein-labeled ES2 from human recombinant ERbeta receptor after 2 hrs by fluorescence polarization assay. In a few lines:
(§2)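 Fluorescence polarization competition. Compound in methanol or DMSO mixed with ES2 screening buffer (100 mM potassium phosphate, 100 μg/mL BGG, 0.02% NaN₃). Preformed complex added to final 9 nM ES2 with 30 nM ER-α or 20 nM ER-β. Polarization expressed as % of vehicle control; EC50 from one-site competition fit.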

A further data set addresses T6, Estrogen receptor (Homo sapiens, UniProt P03372).
T6 sequence (P03372 whole entry): T1 sequence (whole entry)
The experiment in a line: Displacement of fluorescein-labeled ES2 from human recombinant ERalpha receptor after 2 hrs by fluorescence polarization assay. In short, it runs like this:
as §2

Cytochrome P450 2D6, sequence (P10635 whole entry): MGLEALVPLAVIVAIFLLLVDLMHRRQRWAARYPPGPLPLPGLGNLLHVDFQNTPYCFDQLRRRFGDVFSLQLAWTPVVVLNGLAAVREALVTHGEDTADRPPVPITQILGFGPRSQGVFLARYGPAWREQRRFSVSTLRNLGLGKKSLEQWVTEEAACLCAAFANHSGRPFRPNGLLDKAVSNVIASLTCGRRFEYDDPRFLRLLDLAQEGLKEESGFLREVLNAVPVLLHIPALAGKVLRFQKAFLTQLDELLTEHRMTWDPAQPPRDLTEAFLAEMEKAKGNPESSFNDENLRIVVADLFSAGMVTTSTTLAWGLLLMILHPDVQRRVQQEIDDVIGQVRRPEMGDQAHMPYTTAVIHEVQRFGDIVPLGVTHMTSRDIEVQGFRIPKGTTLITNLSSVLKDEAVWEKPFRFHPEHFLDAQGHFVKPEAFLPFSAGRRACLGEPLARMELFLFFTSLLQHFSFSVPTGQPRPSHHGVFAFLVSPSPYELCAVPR
Cytochrome P450 3A4, sequence (P08684 whole entry): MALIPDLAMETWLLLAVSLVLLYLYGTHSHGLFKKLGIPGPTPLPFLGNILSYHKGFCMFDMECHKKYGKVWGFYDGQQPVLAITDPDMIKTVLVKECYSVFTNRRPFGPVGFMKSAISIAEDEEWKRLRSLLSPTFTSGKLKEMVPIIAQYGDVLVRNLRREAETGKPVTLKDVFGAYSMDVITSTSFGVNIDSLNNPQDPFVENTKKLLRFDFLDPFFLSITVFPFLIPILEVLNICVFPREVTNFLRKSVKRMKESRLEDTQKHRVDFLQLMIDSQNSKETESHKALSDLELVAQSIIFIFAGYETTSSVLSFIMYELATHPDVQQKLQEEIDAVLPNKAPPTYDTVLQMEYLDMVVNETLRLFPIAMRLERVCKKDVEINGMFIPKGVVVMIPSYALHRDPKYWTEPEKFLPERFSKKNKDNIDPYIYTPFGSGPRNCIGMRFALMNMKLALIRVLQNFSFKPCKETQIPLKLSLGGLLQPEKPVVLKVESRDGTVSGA
T4 sequence (Q92731 whole entry): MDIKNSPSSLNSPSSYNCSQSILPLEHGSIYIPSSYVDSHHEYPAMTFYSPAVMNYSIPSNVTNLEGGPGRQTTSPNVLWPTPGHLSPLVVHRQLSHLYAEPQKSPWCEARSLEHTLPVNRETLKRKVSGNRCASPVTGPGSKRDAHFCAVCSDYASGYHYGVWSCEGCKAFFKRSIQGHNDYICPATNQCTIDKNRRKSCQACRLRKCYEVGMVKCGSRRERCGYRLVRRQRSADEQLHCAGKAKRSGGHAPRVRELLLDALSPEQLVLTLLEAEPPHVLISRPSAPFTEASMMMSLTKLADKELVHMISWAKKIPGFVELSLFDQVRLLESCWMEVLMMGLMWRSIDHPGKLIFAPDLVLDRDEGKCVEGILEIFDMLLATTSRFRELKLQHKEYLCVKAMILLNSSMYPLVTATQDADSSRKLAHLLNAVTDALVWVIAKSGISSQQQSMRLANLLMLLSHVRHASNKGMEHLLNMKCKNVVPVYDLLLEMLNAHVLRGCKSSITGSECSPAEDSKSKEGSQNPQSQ
Cytochrome P450 3A5, sequence (P20815 whole entry): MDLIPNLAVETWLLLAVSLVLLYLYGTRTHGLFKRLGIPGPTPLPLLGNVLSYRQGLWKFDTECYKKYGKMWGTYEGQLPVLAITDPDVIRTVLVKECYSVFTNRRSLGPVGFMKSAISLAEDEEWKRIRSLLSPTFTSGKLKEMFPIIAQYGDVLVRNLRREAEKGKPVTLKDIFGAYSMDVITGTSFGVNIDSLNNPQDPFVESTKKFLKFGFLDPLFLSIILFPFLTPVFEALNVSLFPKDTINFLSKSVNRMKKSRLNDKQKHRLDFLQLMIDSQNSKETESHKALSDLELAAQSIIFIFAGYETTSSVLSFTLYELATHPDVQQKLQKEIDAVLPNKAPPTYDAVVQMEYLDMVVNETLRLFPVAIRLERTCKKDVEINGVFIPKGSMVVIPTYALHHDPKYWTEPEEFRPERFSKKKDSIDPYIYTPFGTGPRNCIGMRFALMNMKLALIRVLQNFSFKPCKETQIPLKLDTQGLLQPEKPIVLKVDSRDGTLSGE

Consider `CC/C(=C(/c1ccc(O)cc1)c1ccc(OCCN)cc1)c1ccccc1` (mixture of isomers), for which, in [1], the Activity amounted to 32%. For the same molecule, the inhibitory constant (Ki) result on Cytochrome P450 2D6 is “Not Active”; on Cytochrome P450 3A4, 375 nM; at Cytochrome P450 2A6, 2180 nM; at Cytochrome P450 3A5, 829 nM. Besides, the “inhibition (INH)” value at Cytochrome P450 2D6 (human, recombinant enzyme, 0.5 h) is “Not Active”. For the same molecule, the IC50 turned out to be 285 nM on Cytochrome P450 3A4, 207 nM on Cytochrome P450 1A2, 6370 nM on Cytochrome P450 2A6 and 723 nM on Cytochrome P450 3A5.

Take `NCCOc1ccc(/C(=C(\Cn2ccnc2)c2ccccc2)c2ccc(O)cc2)cc1` (mixture of isomers): the Activity was 74% on Estrogen receptor beta [2] and 59% in [3]. Further, the IC50 on Aromatase worked out at 16.9 nM.

In the case of `CC/C(=C(/c1ccc(O)cc1)c1ccc(OCCBr)cc1)c1ccccc1` (mixture of isomers), the Activity (on Estrogen receptor beta [2]; in data set [3]) was 60% throughout. Further, the “inhibition (INH)” value on Aromatase is given as 20%.

Regarding `CC/C(=C(/c1ccc(O)cc1)c1ccc(OCC(=O)O)cc1)c1ccccc1` (mixture of isomers), the Activity at Estrogen receptor beta [2] amounted to 57%; in data set [3] it was 55%. The IC50 on Aromatase is 3680 nM.

Consider `N#CC/C(=C(/c1ccc(O)cc1)c1ccc(OCCN)cc1)c1ccccc1` (mixture of isomers), for which the Activity on Estrogen receptor beta [2] came out at 64%; in data set [3], 48%. The IC50 at Aromatase amounted to 48.9 nM.

Take `CC(C)/C(=C(/c1ccc(O)cc1)c1ccc(OCCN)cc1)c1ccccc1` (mixture of isomers): the Activity was 68% on Estrogen receptor beta [2] and 54% in data set [3]. Besides, the IC50 at Aromatase was 328 nM.

Consider `CC/C(=C(/c1ccc(O)cc1)c1ccc(OCCN)cc1)c1ccc(O)cc1` (mixture of isomers), for which, in data set [1], the Activity turned out to be 14%. Further, the EC50 was determined as 9.5 nM at Estrogen receptor beta [4] and 15 nM at Estrogen receptor. In addition, the IC50 on Cytochrome P450 2D6 came to 3600 nM; on Aromatase it was 45 nM; at Cytochrome P450 3A4 it was 1880 nM; on Cytochrome P450 1A2, 207 nM; at Cytochrome P450 3A5, 556 nM. Also, the Ki amounted to 423 nM on Cytochrome P450 2D6 (read-out: Ki); 1640 nM at Cytochrome P450 3A4; 56 nM at Cytochrome P450 1A2; 710 nM at Cytochrome P450 2A6; 855 nM on Cytochrome P450 3A5.

For the molecule `CC/C(=C(/c1ccc(O)cc1)c1ccc(OCCCl)cc1)c1ccccc1` (mixture of isomers), the figures for the Activity (at Estrogen receptor beta [2]; in data set [3]) were 40% and 62%, respectively. The “inhibition (INH)” value at Aromatase is reported as 27%.

Regarding `CC/C(=C(/c1ccc(O)cc1)c1ccc(OCCO)cc1)c1ccccc1` (mixture of isomers), the figures for the Activity (on Estrogen receptor beta [2]; in [3]) were 56% and 62%, respectively. Further, the IC50 at Aromatase stood at 30500 nM.

For the molecule `CC/C(=C(/c1ccccc1)c1ccc(OCCN)cc1)c1ccccc1` (mixture of isomers), the Activity (on Estrogen receptor beta [2]; in data set [3]) was 0% in each case. Moreover, the IC50 on Aromatase is 913 nM.

These data come from ChEMBL document CHEMBL3421623 (J Med Chem, 2015).
